Data set [1] concerns the target T1, Fe(3+)-Zn(2+) purple acid phosphatase (Phaseolus vulgaris) (UniProt P80366).
T1 sequence (whole entry): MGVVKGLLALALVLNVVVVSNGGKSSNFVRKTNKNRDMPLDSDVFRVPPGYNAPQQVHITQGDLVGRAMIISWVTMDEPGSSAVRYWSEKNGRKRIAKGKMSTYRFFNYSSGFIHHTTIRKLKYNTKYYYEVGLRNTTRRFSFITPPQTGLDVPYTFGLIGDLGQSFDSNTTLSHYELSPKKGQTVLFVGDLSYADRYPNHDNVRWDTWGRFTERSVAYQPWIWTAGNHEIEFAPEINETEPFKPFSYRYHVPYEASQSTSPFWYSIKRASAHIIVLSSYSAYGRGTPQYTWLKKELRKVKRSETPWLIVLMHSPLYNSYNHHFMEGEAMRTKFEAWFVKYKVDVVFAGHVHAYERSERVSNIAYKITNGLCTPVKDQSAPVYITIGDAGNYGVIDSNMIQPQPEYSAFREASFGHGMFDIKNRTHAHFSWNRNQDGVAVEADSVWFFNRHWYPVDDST
The data set is described as follows: Competitive inhibition of red kidney bean PAP using varying levels of pNPP as substrate measured at pH 6.2 by UV-vis spectrophotometric analysis. Put shortly: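 Red kidney bean PAP (rkbPAP), purified, at 8.4 nM. p-NPP 1–15 mM in 0.1 M MES pH 6.2 with 25% DMSO, 25 °C. p-Nitrophenol formation followed at 405 nm (Δε 1834.4 mol−1 L cm−1). Inhibitor concentration varied; competitive constant Kic from non-linear regression using a general inhibition equation.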

The nature of data set [2]: Solubility of the compound in 25% DMSO. The data set is classed as physicochemical.
The species entered for a further data set is Sus scrofa. The data set is described as follows: Competitive inhibition of pig PAP using varying levels of pNPP as substrate measured at pH 4.9 by UV-vis spectrophotometric analysis. Put shortly:
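Purified pig PAP, first reduced to the FeIII-FeII form (0.77 mM β-mercaptoethanol, 10 min, 37 °C), at 8.4 nM. p-NPP 1–15 mM in 0.1 M acetate pH 4.9 with 25% DMSO, 25 °C. p-Nitrophenol formation read at 405 nm (Δε 342.9 mol−1 L cm−1). Inhibitor concentration varied; Kic fitted by non-linear regression to a general inhibition equation.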

Data set [3] can be described thus: Inhibition of human PAP assessed as dephosphorylation of 4-methylumbelliferyl phosphate to 4-methylumbelliferone using 4-methylumbelliferyl phosphate as substrate measured for 15 mins by micro-fluorescence detector method.

Consider `CCCCCCCCCCCCCCOC(c1cccc2ccccc12)P(=O)(O)O` (racemic), for which the values for the Kic (in data set [1]; in the data set listed under Sus scrofa) were 0.2 µM and 1.1 µM, respectively. Moreover, the solubility entry in data set [2] is “Soluble”.
For `CCCCCCCCCCCCCCCCCCCCOC(c1cccc2ccccc12)P(=O)(O)O` (racemic) the same measures were 0.8 µM, 4.4 µM and “Soluble”.
In the case of `CCCCCCCCCCCCCCCCCCOC(c1cccc2ccccc12)P(=O)(O)O` (racemic), the values for the Kic (in data set [1]; in the data set listed under Sus scrofa) were 0.5 µM and 0.2 µM, respectively. Further, the solubility entry in data set [2] is “Soluble”.
The like results for `CCCCCCCCCCCCOC(c1cccc2ccccc12)P(=O)(O)O` (racemic) were, in that order, 4.5 µM, 0.7 µM and “Soluble”.
The term IC50 denotes the concentration that inhibits the measured activity by half. `O=C(c1ccccc1)C(C(=O)c1ccccc1)(c1cccc2ccccc12)P(=O)(O)O`: the IC50 in data set [3] came to 1400 nM.
As to `CCCCCCCCCCCCCCCCOC(c1cccc2ccccc12)P(=O)(O)O` (racemic), the Kic was determined as 0.4 µM in data set [1] and 0.6 µM in the data set filed under Sus scrofa. Further, the solubility entry in data set [2] is on record as “Soluble”.
As to `CCCCCCCCCCCCCCCCCCCCCCOC(c1cccc2ccccc12)P(=O)(O)O` (racemic), the Kic in data set [1] was determined as 14 µM; in the data set listed under Sus scrofa, 62 µM. The solubility entry in data set [2] is “Soluble”.
